# Bioassay records as filed in PubChem.
# Most compounds without a hit are left out; they make up all but 3% or so of the library.
# Rad51 HR inh = Rad51 (human) homologous recombination inhibition; hRad51 DNA strand exchange, fluorescence dequenching; inhibition, % at 10 µM; 0.085% of 200,000 active; AID 1385;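 active = inhibition above 40% at the single screening dose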;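 note: 0% = DMSO control wells and 100% = blanks with heterologous ssDNA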
#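 Test system: preformed human Rad51 ssDNA filaments. Compound dosing: single dose, 10 µM final compound. Incubation: filaments 15 min 37 °C, then compound 30 min. Technique: FRET fluorescence dequenching, excitation 485 nm, emission 520 nm. Read-out basis: percent inhibition from fluorescence, normalised to plate control and blank means. Benchmarks: plate controls and plate blanks.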
# ROMK mod = modulators of human ROMK potassium channel; Tet-inducible ROMK, thallium flux fluorescence; actives lie on both sides; B-score at 10 µM; 2% of 130,000 active; AID 1918;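 active = signal ratio slope over the read window, or its plate-corrected B-score, at least 3 SD from the plate mean, either direction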;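 note: B-score of the F/F0 ratio slope over 7 to 12 s after thallium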
# Target sequence (P48048 whole entry, looked up): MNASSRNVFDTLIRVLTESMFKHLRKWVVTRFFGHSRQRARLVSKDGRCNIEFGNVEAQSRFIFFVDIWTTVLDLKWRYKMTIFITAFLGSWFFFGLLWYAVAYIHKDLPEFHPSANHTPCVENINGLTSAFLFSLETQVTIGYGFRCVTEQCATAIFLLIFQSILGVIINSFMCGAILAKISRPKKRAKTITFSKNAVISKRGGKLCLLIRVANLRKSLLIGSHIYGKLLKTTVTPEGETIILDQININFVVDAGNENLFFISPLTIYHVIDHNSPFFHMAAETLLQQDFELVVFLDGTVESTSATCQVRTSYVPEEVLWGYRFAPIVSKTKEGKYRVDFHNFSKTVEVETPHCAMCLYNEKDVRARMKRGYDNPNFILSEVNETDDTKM
# PKD1 kinase inh = blocks activity of human protein kinase D1; Q15139; PKD1 kinase fluorescence polarization assay; inhibition, % (test concentration not listed); 0.056% of 200,000 active; in the data active = inhibition above about 50%
# Cl transport mod = modulators of human KCC2 chloride dependent transport | 2.2% of 190,000 active | AID 1456 | KCC2 cells, thallium flux FluoZin-2 fluorescence | B-score of Tl+ flux slope (higher = more flux/activation; lower = inhibition) at 10 µM | Q9H2X9;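 active = thallium flux slope and its plate-corrected score both differing from the plate sample mean at a set confidence after two filtering rounds, in either direction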;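 note: slope of fluorescence scaled to starting intensity during 10 to 20 s after thallium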
# ROMK retest = retested hit modulating human ROMK potassium channel; 54% of 3,000 active; AID 1917; normalized thallium flux (F/F0 slope) at 10 µM; ROMK thallium flux, fluorescence ratio; active compounds read low; shares compounds with ROMK mod;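 active = Flux at 10 µM at least 3 SD below or above vehicle control mean in one or both replicates; inconclusive = no clear call, values can overlap the other calls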
# Active calls of the source: *; i = inactive; ? = inconclusive; · = not tested or not shown.
SMILES,Rad51 HR inh,ROMK mod,PKD1 kinase inh,Cl transport mod,ROMK retest
CC(O)CNc1nc2ccccc2n1CC(=O)N1CCN(Cc2ccccc2)CC1 (stereo not given),2,-0.13,1,-0.22,·
CCOC(=O)c1ccc(-c2ccc(/C=N/NC(=O)Cc3nnc(N)s3)o2)cc1,-25,-12*,·,-0.82,0.078
CCCc1nc2c(sc3nc4c(cc32)COC(C)(C)C4)c(=O)n1CCN(CC)CC,-6,1.2,-8,-0.022,·
Cc1ccc(Nc2nnns2)cc1C,2,-3*,-9,0.32,?
COc1ccc(Cl)cc1-c1n[nH]c(=S)n1C1CCCCC1,6,1.1,3,0.026,·
Cc1ccc(CSCCNS(=O)(=O)c2ccccc2)cc1,-1,-0.34,-9,-0.76,·
CCOc1ccc(C(=O)NC(=S)Nc2cccc(S(=O)(=O)NC3=NCCC3)c2)cc1,-3,5.7*,6,-1.2,0.096
C=CCn1c(-c2csc3c2CCC(C)C3)n[nH]c1=S (stereo not given),7,·,10,4.7,·
COc1nccnc1NS(=O)(=O)c1ccc(N=Cc2c(C)[nH]n(-c3ccc(C)c(C)c3)c2=O)cc1,·,2.3*,0,·,0.086
Cc1ccc(C(C)C)c(OCC(=O)Nc2ccccc2N2CCN(C)CC2)c1,-8,-2.9*,0,1.9,0.066*
CN1CCN(c2ccccc2NC(=O)COc2ccccc2)CC1,1,-0.52,-1,0.52,·
O=C(O)CCCN1C(=O)/C(=C/c2cn(-c3ccccc3)nc2-c2cccs2)SC1=S,-216,-3.4*,7,i,?
COc1ccc(C(=O)NCc2ccc(S(N)(=O)=O)cc2)cc1[N+](=O)[O-],-15,-13*,-5,-0.57,0.089
O=C(Oc1ccccc1)n1c(=S)oc2ccccc21,·,·,-8,0.94,·
N=c1n(Cc2ccccc2)c2ccccc2n1Cc1ccccc1,·,-3.6*,4,0.044,?
CCc1ccc(/C=C2\Oc3c(ccc(O)c3CN3CCN(C)CC3)C2=O)cc1,-52,-8.1*,·,1.5,0.046*
COc1ccccc1CN(Cc1nc2ccccc2c(=O)[nH]1)C(=O)Nc1ccc(C)cc1,-1,0.6,-6,·,·
O=C(O)c1cccc(NC(=S)NC(=O)c2ccc(-c3ccc(Cl)cc3)o2)c1,-111,2.1*,-10,-1.4,0.083
CCN(CC)S(=O)(=O)c1ccc(NC(=O)C(C)N(c2ccc(OC)cc2)S(C)(=O)=O)cc1 (stereo not given),·,-0.18,1,·,·
CCN(CC)C(=O)CC(c1ccccc1)c1ccco1 (stereo not given),0,·,-6,-2,0.084
COC(=O)c1sc(=S)n(Cc2ccccc2)c1C,17,·,·,-2.2,·
CC1CCc2sc(C(=O)NCc3ccc(F)cc3)cc2C1 (stereo not given),-31,-0.43,1,-0.88,·
Cc1ccc2[nH]c3c(N4CCN(Cc5ccc6c(c5)OCO6)CC4)ncnc3c2c1,·,-3.8*,15,·,0.061*
Cc1sc2ncnc(SCC(=O)NNC(=O)c3ccco3)c2c1C,-6,1.4,3,1.8,·
CCC1(c2ccc(Cl)cc2)NC(=O)N(Cc2ccc(C(=O)OC)cc2)C1=O (stereo not given),5,-0.063,4,-0.81,·
SMILES,Rad51 HR inh,ROMK mod,PKD1 kinase inh,Cl transport mod,ROMK retest
COc1ccc(NC(=O)Nc2ccc(F)cc2F)c(C)c1,-18,-0.56,3,·,·
Cc1ccc(OC(=S)Nc2ccc(O)cc2)cc1,-10,-5.1*,6,0.29,0.043*
CSc1ccc(C(=O)C2CCCN(S(=O)(=O)c3c(C)noc3C)C2)cc1 (stereo not given),14,0.4,5,-0.21,·
O=C(CCl)N(c1ccc(Cl)cc1)c1c[nH]c2ccccc12,-8,-2.2,3,-1.5,0.056*
CCOC(=O)C1CCCN(C(=O)CN2C(=O)/C(=C/c3ccc(OC)cc3)Oc3ccccc32)C1 (stereo not given),7,-0.41,1,-1.5,·
Nc1nc(NCc2ccc(Cl)cc2)nc(NCCO)c1[N+](=O)[O-],2,·,·,-1,0.071
Nc1c(C(=O)c2ccc(Cl)cc2)sc2nsc(SCCN3CCOCC3)c12,i,·,·,0.21,·
C[C@@H]1CCC[C@H](C)N1Cc1nc(Cc2ccccc2Cl)no1,-154,1.6,-2,1.1,·
C/C=C/c1ccc(OCC(=O)OCc2csc(Nc3ccc(C)cc3)n2)c(OC)c1,-1,-2.6*,-3,0.95,0.065*
CN(C)C(=O)c1sccc1Oc1ccc(F)cc1[N+](=O)[O-],-15,-0.44,-1,·,0.08
O=C(O)c1sccc1Oc1ccc(F)cc1[N+](=O)[O-],·,·,-2,-1.2,·
CCOc1cccc(N(C(=O)Cc2cccs2)C(C(=O)NC2CCCCC2)c2cccn2C)c1 (stereo not given),1,-4.4*,1,-0.62,0.062*
CC(/C=N/NC(=O)c1cc(-c2ccncc2)nc2ccccc12)=C\c1ccco1,·,3.7*,-1,0.58,0.09
O=C(CSc1ccccc1[N+](=O)[O-])NC1CCS(=O)(=O)C1 (stereo not given),·,-0.079,-12,0.54,·
O=C1C2CCCN2C(c2ccccc2F)N1c1ccc(Cl)cc1 (stereo not given),-3,1.5*,23,·,0.075
COc1ccc(NC(=O)c2ccc(-c3ccc(C)c4ccccc34)o2)cc1,-3,1.7*,-1,0.28,0.075
COc1ccc(OC)c(C2CC(c3c(-c4ccccc4)c4cc(Cl)ccc4[nH]c3=O)=NN2S(C)(=O)=O)c1 (stereo not given),·,·,-1,-1.6,?
Cc1cc(N)n2ncc(-c3ccccc3)c2n1,-5,0.043,5,-0.19,·
c1cc2c(cc1Oc1nc(N3CCOCC3)nc(N3CCOCC3)n1)OCO2,1,-0.55,10,0.22,·
O=C(NCc1ccccn1)c1cccc(NS(=O)(=O)c2cccc(F)c2)c1,-1,1.5,-5,-0.29,·
Cc1n[nH]c(C)c1CCCOc1ccccc1,3,0.81,-2,·,·
CCS(=O)(=O)c1ccc(C(=O)Nc2ccccc2OC)c(Cl)c1Cl,-5,0.63,6,0.046,·
Clc1ccc(-c2ccn[nH]2)cc1,-2,0.21,5,1.4,·
COc1ccc(OC)c(NC(=O)CSc2ncnc3c2cnn3-c2ccccc2Cl)c1,-7,-3.2*,-1,-1.4,0.06*
O=C(NCc1ccccc1)C1C2C=CC3(CN(Cc4cccnc4)C(=O)C13)O2 (stereo not given),2,·,-6,1,·
CCN(CC)C(=O)CCSc1nnc(-c2ccco2)o1,·,1.3,0,-0.055,0.073
COc1ccc2nc3ccccc3nc2c1NC(=O)c1ccc(Cl)cc1Cl,i,-1,-7,i,·
O=C(c1cc(N2C(=O)C3C4CCC(C4)C3C2=O)ccc1Cl)N1CCN(c2ccc(F)cc2)CC1 (stereo not given),2,-5*,-1,-1.8,0.061*
COc1ccc(OC)c2[nH]c(=O)c(CCNC(=O)Cc3cccs3)cc12,-7,0.37,-7,0.23,·
CN(CC(=O)Nc1ccccc1C(F)(F)F)C(=O)COc1ncnc2ccccc12,-1,-0.0044,-4,0.53,·
